Sampled rows, rich in hits. Any-hit rate of the full collection: about 1.1%.
MT1-MMP act inh: MT1-MMP (human) activation inhibition | HT1080 RFP-PRO-GFP cells, GFP/RFP ratio fluorescence, overnight; percent of plate control window, DMSO zero | GFP/RFP ratio change, % at 20 µM | 360,000 compounds, 0.061% hits;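 active means GFP/RFP ratio change of at least 30% with cell ATP level not reduced by more than half and red fluorescence within 50% of control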
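Assay system: HT1080 RFP-PRO-GFP cells. Benchmarks: DMSO vehicle wells and RFP-L50D-GFP reporter cell wells. Times: overnight cell settling, then overnight compound exposure, 37 °C, 5% CO2. Compound: 20 µM single dose, 1% DMSO. Read-out basis: GFP/RFP fluorescence ratio.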
GC-B act: GC-B (human) receptor activation; 370,000 compounds, 0.11% hits; P20594; activation, % at 10 µM; HEK293-GC-B cells, CNP EC30, cGMP TR-FRET; 0% at EC30 CNP, 100% saturating CNP;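 active means activation at 10 µM reaching about 35% in either raw or pattern-adjusted values, limit read from the data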
GC-A act: GC-A (human) enzyme activation; P16066; HEK293 GC-A cells, cGMP TR-FRET, EC30 ANP; 0% at EC30 ANP, 100% saturating ANP; activation, % at 10 µM; 370,000 compounds, 0.14% hits; in the data active means activation above about 40%
Tb MetRS inh: blocks T. brucei methionyl-tRNA synthetase activity; purified T. brucei MetRS, ATP depletion, Kinase-Glo luminescence; inhibition, % at 11.9 µM; 360,000 compounds, 0.4% hits; AID 624268;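 active means inhibition above a per-plate cutoff of the control wells' mean inhibition plus 3 SD, cut at about 5.5% in these data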
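Assay system: T. brucei methionyl-tRNA synthetase, purified | Medium: HEPES buffer with MgCl2, KCl, DTT, spermine, BSA, pyrophosphatase | Compound: 11.9 µM single point | Incubation: 15 min enzyme-compound preincubation, 2 h reaction, 10 min detection, 25 °C | Measured by: Kinase-Glo luciferase luminescence reporting remaining unconsumed ATP | Measure: % inhibition normalized to control-well medians | Replication: Singlicate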
SKN-1 inh: blocks SKN-1 activity in C. elegans. C. elegans VP596 Pgst-4::GFP/RFP ratio, acrylamide-induced, 24 h. inhibition, % at 21.8 µM. 360,000 compounds, 0.49% hits;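 active means interference check ratio from 0.5 to 1.5 plus GFP to RFP signal ratio inhibition reaching or exceeding a fixed threshold, cut at about 30% in these data, passing the limit was not always enough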
Bfl-1 A1 inh: inhibitors of the anti-apoptotic protein A1, read as caspase activation; 330,000 compounds, 0.066% hits; caspase activation, % (no concentration beside the values); MEF A1-2A-BIM cells, Caspase-Glo 3/7 luminescence, 3 h; percent of clofoctol response, vehicle zero; AID 2462;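 active means over half of replicate activation scores above 10%, or exactly half above 10 with the replicate mean above 10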
A number is an active result; – = inactive; · = not tested or not shown; ! = not active in a repeat.

SMILES | MT1-MMP act inh | GC-B act | GC-A act | Tb MetRS inh | SKN-1 inh | Bfl-1 A1 inh
CCOC(=O)[C@]12CCCCC/C=C\1N(Cc1ccc(OC)cc1)C(=O)[C@H]2CC(=O)NCCCOC | · | – | – | · | · | ·
O=[N+]([O-])c1cccc(-c2noc(-c3ccco3)n2)c1 | – | – | – | – | 53 | –
CN(C(=O)COC(=O)C1c2ccccc2Oc2ccccc21)C1CCS(=O)(=O)C1 (stereo not drawn) | – | – | – | – | 48 | –
CC(C)CC(C(=O)Oc1ccc2c3c(c(=O)oc2c1)CCC3)N1C(=O)c2ccccc2C1=O (stereo not drawn) | – | – | – | – | 35 | ·
CC1=NN(c2ccccc2)C(=O)/C1=C\C=C1/N(C)c2ccccc2C1(C)C | – | – | – | – | 47 | –
CCOC(=O)[C@]12CCCCC/C=C\1N(CCc1ccc(Cl)cc1)C(=O)[C@H]2CC(=O)N1CCN(C(=O)c2ccco2)CC1 | · | – | – | · | · | ·
CCCn1c(SCC(=O)c2ccc3c(c2)OCCO3)n[nH]c1=O | – | – | – | – | 43 | –
Cn1c(N)c(C(=O)Nc2cccc(Cl)c2)c(=O)n(C)c1=O | – | – | 47 | – | – | –
Cc1cc(C)c2ccc3c(C)c(C)nc3c2[nH]1 | – | – | – | – | 53 | –
O=C(Nc1ccc(Cl)c(Cl)c1)c1ccccc1 | – | – | – | – | 43 | –
Cc1cccc(NC(=O)NCc2ccc3c(c2)cc(C)n3C)c1 | – | – | – | – | 48.8 | –
COc1ccc(OC)c(S(=O)(=O)N2CCCC(C(=O)Nc3c(C)n(C)n(-c4ccccc4)c3=O)C2)c1 (stereo not drawn) | · | – | – | · | · | ·
COC(=O)CCC(=O)OC1(C)C(=O)C2=CN(Cc3ccc(OC)cc3)C(c3ccc(OC)cc3)=CC2=C(Br)C1=O (stereo not drawn) | – | – | – | – | – | –
Cc1cc(OCC(O)CN2CCN(C)CC2)ccc1C(C)C (stereo not drawn) | – | – | – | – | 36! | –
CC(C)(C)c1ccc(-c2nnc(SCC(=O)Nc3ccc4cn[nH]c4c3)n2-c2ccc(Cl)cc2)cc1 | · | – | – | · | · | ·
O=C(Nc1ccccc1)O/N=C/c1ccc(F)cc1 | – | – | – | – | 37 | –
O=C(Nc1ccc(Br)cc1)c1cccc(S(=O)(=O)Nc2ccccn2)c1 | – | – | – | – | – | –
N/C(=N\OC(=O)c1ccco1)c1ccc(Br)cc1 | – | – | – | – | 50 | –
COc1cc(NC(=O)c2ccccc2)c(OC)cc1NC(=O)Cc1ccc(Br)cc1 | – | – | – | – | – | 12
O=C(Nc1nccs1)c1ccc(-c2ccc(Cl)cc2)o1 | – | – | – | – | 41 | –
Cc1ccc(Nc2cc(C)nc3ncnn23)c(Cl)c1 | – | – | – | – | – | –
COC(=O)[C@H]1C[C@@]2(N3CCCC3)c3ccccc3N[C@H]2N1S(C)(=O)=O | · | – | – | · | · | ·
CCOC(=O)CNC(=O)CSc1nnc(-c2ccc(C(C)(C)C)cc2)n1-c1ccc(Cl)cc1 | · | – | – | · | · | ·
c1ccc(CCSc2nnc(-c3cccnc3)n2Cc2ccccc2)cc1 | · | – | – | · | · | ·
CCC(C)(C)c1nnc(NC(=O)CCC2CCCCC2)s1 | – | – | – | – | 36 | –
SMILES | MT1-MMP act inh | GC-B act | GC-A act | Tb MetRS inh | SKN-1 inh | Bfl-1 A1 inh
COc1cc(/C=C2\C(=O)N(CCC#N)N=C2C)ccc1OCC(=O)Nc1ccccc1 | – | 46.7 | 53.1 | – | – | –
C/C(=N\OCc1ccccc1C#N)c1cc2ccccc2o1 | – | – | – | – | – | –
O=C(Nc1csc(Cl)c1)c1ccccc1 | – | – | – | – | 42 | –
COCCCNC(=O)C1CCN(S(=O)(=O)c2ccc3[nH]c(=O)oc3c2)CC1 | · | – | – | · | · | ·
COC(=O)[C@]12C[C@H](CC(=O)N3CCN(C(=O)C4CC4)CC3)C(=O)N(Cc3ccco3)C1=C[C@H](C(C)C)O[C@@H]2C1CC1 | · | – | – | · | · | ·
CC1=C(C(=O)N2CCOCC2)C(c2ccccc2F)NC(=O)N1 (stereo not drawn) | – | – | – | – | – | –
Clc1ccc(OCCSc2ncccn2)c(Br)c1 | – | – | 49 | – | 53 | –
Clc1ccc(OCc2cnc(Cl)s2)cc1 | – | – | – | – | 61 | –
COc1ccc2c(-c3cc4ccc(OCc5ccc(F)cc5)cc4oc3=O)cc(=O)oc2c1 | – | – | – | – | – | 9.6
COC(=O)CN1CCN(C(=O)c2nocc2C)CC1 | · | – | – | · | · | ·
